Laboratory results: ChEMBL document CHEMBL4229559, “Synthesis toward Bivalent Ligands for the Dopamine D2 and Metabotropic Glutamate 5 Receptors” (J Med Chem, 2018)
pEC50, pIC50, pKi: −log10 of the molar value.

Key:
[1] = target: T1, D(2) dopamine receptor (Homo sapiens, UniProt P14416); experiment: Displacement of [3H]-Raclopride from recombinant human dopamine D2 receptor expressed in HEK293T cell membranes after 1 hr by liquid scintillation counting
Procedure, shortened: (§1)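 Membranes (20 µg) from HEK293T cells stably expressing D2R, or D2R with mGluR5. Incubated with 2.0 nM [3H]raclopride and unlabeled ligand (0.1 nM-10 µM) for 1 h at 37 °C in 50 mM Tris-HCl pH 7.4 containing NaCl, KCl, MgCl2, CaCl2 and EDTA. Nonspecific binding defined with 1 µM haloperidol. Counted by scintillation; Ki by Cheng-Prusoff; three independent assays.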

[2] = target: T1, D(2) dopamine receptor; experiment: Displacement of [3H]-Raclopride from recombinant human dopamine D2 receptor expressed in HEK293T cell membranes co-expressing mGluR5a (unknown origin) after 1 hr by liquid scintillation counting; procedure, shortened: as §1
[3] = target: T2, Metabotropic glutamate receptor 5 (Homo sapiens, UniProt P41594); experiment: Antagonist activity at mGluR5 (unknown origin) expressed in HEK293T cells assessed as inhibition of L-Glu-induced MAPK phosphorylation preincubated for 30 mins followed by agonist stimulation for 10 mins by Western blot analysis; type: functional, cell-based
Procedure, shortened: (§2)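 Cells stably expressing mGluR5 alone or with D2R, seeded at 400,000 per well, serum-starved overnight at about 70% confluence. Ligand pretreatment at 1 nM-10 µM for 30 min at 37 °C, then 10 µM L-glutamate for 7-10 min. RIPA lysates run on western blot; phospho-p44/42 MAPK signal normalized to total p44/42 MAPK. Mean ± SEM of three independent experiments.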

[4] = target: T1, D(2) dopamine receptor; experiment: Agonist activity at human dopamine D2 receptor expressed in HEK293T cells assessed as reduction in forskolin-induced cAMP accumulation preincubated for 15 mins followed by forskolin addition by GloSensor-based assay; type: functional, cell-based; conditions: for pEC50: read-out: EC50
[5] = target: T3, D(2) dopamine receptor/Metabotropic glutamate receptor 5 (Homo sapiens, UniProt P14416+P41594); experiment: Agonist activity at human dopamine D2 receptor /mGluR5a (unknown origin) expressed in HEK293T cells assessed as reduction in forskolin-induced cAMP accumulation preincubated for 15 mins followed by forskolin addition by GloSensor-based assay; type: functional, cell-based; conditions: for pEC50: read-out: EC50
[6] = target: T2, Metabotropic glutamate receptor 5; experiment: Displacement of [3H]MPEP from recombinant mGluR5 (unknown origin) expressed in HEK293T cell membranes after 1 hr by liquid scintillation counting
Procedure, shortened: (§3)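 Membranes (20 µg) from cells stably expressing mGluR5, with or without D2R. Incubated with 3.0 nM [3H]MPEP and unlabeled ligand (0.1 nM-100 µM) in 50 mM Tris-HCl/2 mM MgCl2, pH 7.4, for 1 h at 25 °C. Nonspecific binding defined with 10 µM MPEP. Filtration and scintillation counting; Ki via Cheng-Prusoff; three independent assays in duplicate.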

[7] = target: T2, Metabotropic glutamate receptor 5; experiment: Displacement of [3H]MPEP from recombinant mGluR5a (unknown origin) expressed in HEK293T cell membranes co-expressing human dopamine D2 receptor after 1 hr by liquid scintillation counting; procedure, shortened: as §3
[8] = target: T3, D(2) dopamine receptor/Metabotropic glutamate receptor 5; experiment: Antagonist activity at human dopamine D2 receptor /mGluR5a (unknown origin) expressed in HEK293T cells assessed as inhibition of L-Glu-induced MAPK phosphorylation preincubated for 30 mins followed by agonist stimulation for 10 mins by Western blot analysis; type: cell-based; procedure, shortened: as §2

T1 sequence (P14416 whole entry): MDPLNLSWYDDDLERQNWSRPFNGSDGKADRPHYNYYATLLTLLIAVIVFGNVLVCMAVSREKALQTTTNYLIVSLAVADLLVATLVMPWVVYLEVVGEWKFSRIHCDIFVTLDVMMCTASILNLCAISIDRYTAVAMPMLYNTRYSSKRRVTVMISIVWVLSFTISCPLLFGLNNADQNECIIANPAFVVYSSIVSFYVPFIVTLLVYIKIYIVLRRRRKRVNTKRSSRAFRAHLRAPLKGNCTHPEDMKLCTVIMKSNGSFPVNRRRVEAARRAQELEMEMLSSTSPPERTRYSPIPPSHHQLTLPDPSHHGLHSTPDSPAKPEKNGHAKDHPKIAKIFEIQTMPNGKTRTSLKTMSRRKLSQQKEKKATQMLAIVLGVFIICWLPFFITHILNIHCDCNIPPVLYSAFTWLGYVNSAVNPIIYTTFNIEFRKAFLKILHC
T3 sequence (P14416 whole entry): as above
T3 sequence (P41594 whole entry): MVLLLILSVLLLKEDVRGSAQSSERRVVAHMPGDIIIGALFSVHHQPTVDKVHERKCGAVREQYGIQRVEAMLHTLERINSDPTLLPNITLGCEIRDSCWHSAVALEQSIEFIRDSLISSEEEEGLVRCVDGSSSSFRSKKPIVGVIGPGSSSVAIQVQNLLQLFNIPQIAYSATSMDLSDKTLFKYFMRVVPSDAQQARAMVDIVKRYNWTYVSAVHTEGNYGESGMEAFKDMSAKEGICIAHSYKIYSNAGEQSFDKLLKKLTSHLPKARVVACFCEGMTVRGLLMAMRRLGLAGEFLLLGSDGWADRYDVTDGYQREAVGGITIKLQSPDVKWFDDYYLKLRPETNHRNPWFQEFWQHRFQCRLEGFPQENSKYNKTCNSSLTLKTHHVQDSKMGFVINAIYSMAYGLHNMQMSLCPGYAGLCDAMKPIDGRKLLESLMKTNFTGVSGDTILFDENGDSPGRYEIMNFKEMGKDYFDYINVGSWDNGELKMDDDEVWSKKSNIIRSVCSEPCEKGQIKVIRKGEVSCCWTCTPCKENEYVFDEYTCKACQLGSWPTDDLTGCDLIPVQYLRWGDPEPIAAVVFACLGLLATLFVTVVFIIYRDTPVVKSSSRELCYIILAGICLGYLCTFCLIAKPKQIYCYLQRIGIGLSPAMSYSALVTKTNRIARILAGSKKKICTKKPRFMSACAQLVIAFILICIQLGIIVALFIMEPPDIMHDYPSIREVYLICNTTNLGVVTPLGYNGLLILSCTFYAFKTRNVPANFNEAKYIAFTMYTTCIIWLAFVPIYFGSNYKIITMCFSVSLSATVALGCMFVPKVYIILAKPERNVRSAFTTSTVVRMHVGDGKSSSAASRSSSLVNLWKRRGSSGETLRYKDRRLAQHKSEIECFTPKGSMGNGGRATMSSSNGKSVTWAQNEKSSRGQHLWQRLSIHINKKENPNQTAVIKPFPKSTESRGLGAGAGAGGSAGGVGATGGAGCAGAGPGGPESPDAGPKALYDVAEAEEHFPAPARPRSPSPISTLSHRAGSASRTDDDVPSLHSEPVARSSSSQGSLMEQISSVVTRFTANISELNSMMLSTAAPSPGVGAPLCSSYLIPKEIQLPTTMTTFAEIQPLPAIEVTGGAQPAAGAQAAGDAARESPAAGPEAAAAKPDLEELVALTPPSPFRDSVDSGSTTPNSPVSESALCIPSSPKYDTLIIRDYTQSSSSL
T2 sequence (P41594 whole entry): as above

Row | SMILES | pKi [1] | pKi [2] | pIC50 [3] | pEC50 [4] | pEC50 [5] | pKi [6] | pKi [7] | pIC50 [8] | EC50 [4] | EC50 [5]
1 | COc1cc(CN2CCN(c3ccccc3OC)CC2)ccc1OCc1cn(CCOCCOCCOCCOCCOCCNC(=O)COc2cccc(C#Cc3csc(C)n3)c2)nn1 | 6.45 | 6.73 | 6.05 | – | – | – | – | – | – | –
2 | CCCN(CCc1ccc(NC(=O)CCc2cn(CCCCCCNC(=O)COc3cncc(C#Cc4csc(C)n4)c3)nn2)cc1)C1CCc2c(O)cccc2C1 (stereo unspecified) | 6.53 | 6.85 | 5.80 | 8.12 | 7.70 | – | – | – | – | –
3 | COc1cc(CN2CCN(c3ccccc3OC)CC2)ccc1OCc1cn(CCCCCCCCN(C)CCCCCNC(=O)COc2cccc(C#Cc3csc(C)n3)c2)nn1 | 6.83 | 7.03 | 6.62 | – | – | – | – | – | – | –
4 | COc1cc(CN2CCN(c3ccccc3OC)CC2)ccc1OCc1cn(CCCCCCCCCCN(C)CCCCCNC(=O)COc2cccc(C#Cc3csc(C)n3)c2)nn1 | 6.40 | 6.60 | 6.51 | – | – | – | – | – | – | –
5 | CCCN(CCc1ccc(NC(=O)CCc2cn(CCCCCCCCN(C)CCCCCNC(=O)COc3cncc(C#Cc4csc(C)n4)c3)nn2)cc1)C1CCc2c(O)cccc2C1 (stereo unspecified) | 7.30 | 7.89 | 6.77 | 8.48 | 8.82 | 5.64 | 5.96 | 6.21 | – | –
6 | C#CCCC(=O)Nc1ccc(CCN(CCC)C2CCc3c(O)cccc3C2)cc1 (stereo unspecified) | 7.77 | 7.72 | – | 8.52 | 8.19 | – | – | – | – | –
7 | COc1cc(CN2CCN(c3ccccc3OC)CC2)ccc1OCc1cn(CCCCCCCCCCN(C)CCCCCNC(=O)COc2cncc(C#Cc3csc(C)n3)c2)nn1 | 6.52 | 6.94 | 6.35 | – | – | – | – | – | – | –
8 | Cc1nc(C#Cc2cncc(OCC(=O)NCCCCCN(C)CCCCCCCCN=[N+]=[N-])c2)cs1 | – | – | 5.59 | – | – | 5.24 | 5.24 | 5.35 | – | –
9 | CCCN(CCc1ccc(NC(=O)CCc2cn(CCCCCCCCCCN(C)CCCCCNC(=O)COc3cncc(C#Cc4csc(C)n4)c3)nn2)cc1)C1CCc2c(O)cccc2C1 (stereo unspecified) | 7.10 | 6.77 | 6.49 | 8.26 | 7.49 | – | – | – | – | –
10 | COc1cc(CN2CCN(c3ccccc3OC)CC2)ccc1OCc1cn(CCCCCCCCN(C)CCCCCNC(=O)COc2cncc(C#Cc3csc(C)n3)c2)nn1 | 6.88 | 7.35 | 6.96 | – | – | 6.00 | 5.89 | 5.74 | – | –
11 | COc1cc(CN2CCN(c3ccccc3OC)CC2)ccc1OCc1cn(CCOCCOCCOCCNC(=O)COc2cccc(C#Cc3csc(C)n3)c2)nn1 | 6.36 | 6.60 | 5.92 | – | – | – | – | – | – | –
12 | C#CCOc1ccc(CN2CCN(c3ccccc3OC)CC2)cc1OC | 7.11 | 7.16 | – | – | – | – | – | – | Not Active | Not Active
